# From ChEMBL document CHEMBL1667749, “Design & synthesis of N'-[substituted] pyridine-4-carbohydrazides as potential anticonvulsant agents” (Eur J Med Chem, 2011)
# Active and inactive are the calls of the source. No cut-off for these calls is given here.
# Experiments:
# Rattus norvegicus [1] = experiment: Acute toxicity in Sprague-Dawley rat assessed as motor impairment at 100 mg/kg, ip after 4 hrs; assay type: organism-based; parameters: dose 100 mg/kg, route intraperitoneal; settings: in vivo
# Outline: (§1)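 Male albino Sprague Dawley rats, two per dose, given test compound i.p. as a suspension in 0.5% methyl cellulose. Behaviour was closely observed and recorded over 4 h to detect acute motor impairment. Values are scored as animals toxic over animals tested at each time point.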
# Rattus norvegicus [2] = experiment: Acute toxicity in Sprague-Dawley rat assessed as motor impairment at 100 mg/kg, ip after 2 hrs; assay type: organism-based; parameters: dose 100 mg/kg, route intraperitoneal; settings: in vivo; outline: as §1
# Rattus norvegicus [3] = experiment: Acute toxicity in Sprague-Dawley rat assessed as motor impairment at 100 mg/kg, ip after 1 hr; assay type: organism-based; parameters: dose 100 mg/kg, route intraperitoneal; settings: in vivo; outline: as §1
# Rattus norvegicus [4] = experiment: Acute toxicity in Sprague-Dawley rat assessed as motor impairment at 100 mg/kg, ip after 0.5 hrs; assay type: organism-based; parameters: dose 100 mg/kg, route intraperitoneal; settings: in vivo; outline: as §1
# Rattus norvegicus [5] = experiment: Acute toxicity in Sprague-Dawley rat assessed as motor impairment at 100 mg/kg, ip after 0.25 hrs; assay type: organism-based; parameters: dose 100 mg/kg, route intraperitoneal; settings: in vivo; outline: as §1
# Mus musculus [6] = organism: Mus musculus; experiment: Protective index, ratio of TD50 for albino CF-1 mouse to ED50 for albino CF-1 mouse assessed as protection against 6 Hz psychomotor seizure; assay type: functional
# Outline: (§2)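 Protection index = TD50 (rotorod, mice, i.p.) divided by ED50 from MES or 6 Hz test, each at its time of peak effect.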
# Mus musculus [7] = organism: Mus musculus; experiment: Protective index, ratio of TD50 for albino CF-1 mouse to ED50 for albino CF-1 mouse assessed as protection against maximal electroshock-induced seizures; assay type: functional; outline: as §2
# Mus musculus [8] = experiment: Anticonvulsant activity in ip dosed albino CF-1 mouse assessed as protection against 6 Hz psychomotor seizure after 0.25 hrs by minimal clonic seizure test; assay type: functional; settings: albino CF-1, ip
# Outline: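 Quantitative 6 Hz test in male CF-1 mice dosed i.p.; 32 mA for 3 s via corneal electrodes at time of peak effect; ED50 with 95% confidence interval, slope and standard error reported.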
# [9] = Neurotoxicity in ip dosed albino CF-1 mouse assessed as motor impairment after 8 hrs by rotarod test; assay type: toxicity, organism-based; settings: in vivo, read-out: ID50
# Mus musculus [10] = experiment: Anticonvulsant activity in ipp dosed albino CF-1 mouse assessed as protection against subcutaneous metrazol-induced seizures after 1 hr; assay type: functional; settings: albino CF-1, sc
# Mus musculus [11] = experiment: Anticonvulsant activity in ip dosed albino CF-1 mouse assessed as protection against maximal electroshock-induced seizures after 1 hr; assay type: functional; settings: albino CF-1, ip
# Mus musculus [12] = experiment: Anticonvulsant activity in albino CF-1 mouse assessed as protection against 6 Hz psychomotor seizure at 100 mg/kg, ip after 4 hrs by minimal clonic seizure test; assay type: functional, organism-based; parameters: dose 100 mg/kg
# Outline: (§3)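 Male CF-1 mice (18–25 g), i.p. 100 mg/kg in 0.5% methyl cellulose suspension; 6 Hz corneal stimulation, 32 mA for 3 s, four mice per time point. Protected if no minimal clonic phase with stereotyped automatistic behaviour.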
# Mus musculus [13] = experiment: Anticonvulsant activity in albino CF-1 mouse assessed as protection against 6 Hz psychomotor seizure at 100 mg/kg, ip after 2 hrs by minimal clonic seizure test; assay type: functional; outline: as §3
# Mus musculus [14] = experiment: Anticonvulsant activity in albino CF-1 mouse assessed as protection against 6 Hz psychomotor seizure at 100 mg/kg, ip after 1 hr by minimal clonic seizure test; assay type: functional; settings: route intraperitoneal; outline: as §3
# Mus musculus [15] = experiment: Anticonvulsant activity in albino CF-1 mouse assessed as protection against 6 Hz psychomotor seizure at 100 mg/kg, ip after 0.5 hrs by minimal clonic seizure test; assay type: functional; outline: as §3
# Mus musculus [16] = experiment: Anticonvulsant activity in albino CF-1 mouse assessed as protection against 6 Hz psychomotor seizure at 100 mg/kg, ip after 0.25 hrs by minimal clonic seizure test; assay type: functional; settings: route intraperitoneal; outline: as §3
# Mus musculus [17] = experiment: Anticonvulsant activity in albino CF-1 mouse assessed as protection against maximal electroshock-induced seizures at 300 mg/kg, ip after 0.5 hrs; assay type: functional, organism-based; parameters: dose 300 mg/kg
# Outline: (§4)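 Male CF-1 mice (18–25 g), i.p. in 0.5% methyl cellulose at 30, 100 and 300 mg/kg; MES: 60 Hz, 50 mA, 0.2 s through tetracaine-primed corneal electrodes; protection = abolished hind limb tonic extension. Value given as minimum dose active in half or more of mice.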
# Mus musculus [18] = experiment: Anticonvulsant activity in ip dosed albino CF-1 mouse assessed as dose required to protect against maximal electroshock-induced seizures after 2 hrs; assay type: functional; outline: as §4
# Mus musculus [19] = experiment: Anticonvulsant activity in ip dosed albino CF-1 mouse assessed as dose required to protect against maximal electroshock-induced seizures after 4 hrs; assay type: functional; outline: as §4
# Mus musculus [20] = experiment: Anticonvulsant activity in albino CF-1 mouse assessed as protection against subcutaneous metrazol-induced seizures at 300 mg/kg, ip after 0.5 hrs; assay type: functional, organism-based; parameters: dose 300 mg/kg
# Outline: (§5)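 Male CF-1 mice, i.p. at 30, 100, 300 mg/kg in 0.5% methyl cellulose; metrazol dose convulsing 97% of animals injected s.c. in midline neck fold, mice isolated and watched 30 min; protected if no 3–5 s clonic spasm episode of limbs, jaws or vibrissae.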
# Mus musculus [21] = experiment: Anticonvulsant activity in albino CF-1 mouse assessed as protection against subcutaneous metrazol-induced seizures at 300 mg/kg, ip after 4 hrs; assay type: functional, organism-based; parameters: dose 300 mg/kg; outline: as §5
# Mus musculus [22] = experiment: Neurotoxicity in albino CF-1 mouse assessed as motor impairment at 300 mg/kg, ip after 0.5 hrs by rotarod test; assay type: toxicity, organism-based; parameters: dose 300 mg/kg, route intraperitoneal; settings: in vivo
# Outline: (§6)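 Minimal motor impairment in male CF-1 mice by rotorod after i.p. dosing; toxic if animal falls off rotating rod 3 times within 1 min. Screen doses 30, 100, 300 mg/kg; quantitative TD50 (95% confidence interval) determined at time of peak effect.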
# Mus musculus [23] = experiment: Neurotoxicity in albino CF-1 mouse assessed as motor impairment at 300 mg/kg, ip after 4 hrs by rotarod test; assay type: toxicity, organism-based; parameters: dose 300 mg/kg, route intraperitoneal; settings: in vivo; outline: as §6
# Rattus norvegicus [24] = experiment: Anticonvulsant activity in Sprague-Dawley rat assessed as protection against maximal electroshock-induced seizures at 30 mg/kg, po after 0.25 hrs; assay type: functional, organism-based; parameters: dose 30 mg/kg
# Outline: (§7)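 Male Sprague Dawley rats (100–150 g; 115–150 g in text), compound suspended in 0.5% methyl cellulose, given orally; MES challenge: 60 Hz alternating current, 150 mA, 0.2 s via corneal electrodes primed with 0.5% tetracaine HCl electrolyte. Protection = abolition of hind limb tonic extension; four rats per time point, scored as number protected.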
# Rattus norvegicus [25] = experiment: Anticonvulsant activity in Sprague-Dawley rat assessed as protection against maximal electroshock-induced seizures at 30 mg/kg, po after 0.5 hrs; assay type: functional, organism-based; parameters: dose 30 mg/kg; outline: as §7
# Rattus norvegicus [26] = experiment: Anticonvulsant activity in Sprague-Dawley rat assessed as protection against maximal electroshock-induced seizures at 30 mg/kg, po after 1 hr; assay type: functional, organism-based; parameters: dose 30 mg/kg; outline: as §7
# Rattus norvegicus [27] = experiment: Anticonvulsant activity in Sprague-Dawley rat assessed as protection against maximal electroshock-induced seizures at 30 mg/kg, po after 4 hrs; assay type: functional, organism-based; parameters: dose 30 mg/kg; outline: as §7
# Rattus norvegicus [28] = experiment: Neurotoxicity in Sprague-Dawley rat assessed as motor impairment at 30 mg/kg, po after 0.25 hrs by rotarod test; assay type: toxicity, organism-based; parameters: dose 30 mg/kg, route oral; settings: in vivo
# Rattus norvegicus [29] = experiment: Neurotoxicity in Sprague-Dawley rat assessed as motor impairment at 30 mg/kg, po after 0.5 hrs by rotarod test; assay type: toxicity, organism-based; parameters: dose 30 mg/kg, route oral; settings: in vivo
# Rattus norvegicus [30] = experiment: Neurotoxicity in Sprague-Dawley rat assessed as motor impairment at 30 mg/kg, po after 1 hr by rotarod test; assay type: toxicity, organism-based; parameters: dose 30 mg/kg, route oral; settings: in vivo
# Rattus norvegicus [31] = experiment: Neurotoxicity in Sprague-Dawley rat assessed as motor impairment at 30 mg/kg, po after 2 hrs by rotarod test; assay type: toxicity, organism-based; parameters: dose 30 mg/kg, route oral; settings: in vivo
# Rattus norvegicus [32] = experiment: Neurotoxicity in Sprague-Dawley rat assessed as motor impairment at 30 mg/kg, po after 4 hrs by rotarod test; assay type: toxicity, organism-based; parameters: dose 30 mg/kg, route oral; settings: in vivo
# Rattus norvegicus [33] = experiment: Anticonvulsant activity in Sprague-Dawley rat assessed as protection against maximal electroshock-induced seizures at 30 mg/kg, po after 2 hrs; assay type: functional; outline: as §7
# Rattus norvegicus [34] = experiment: Anticonvulsant activity in Sprague-Dawley rat assessed as protection against pilocarpine-induced status epilepticus at 200 mg/kg, ip; assay type: functional, organism-based; parameters: dose 200 mg/kg
# Outline: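 Male albino Sprague Dawley rats (150–180 g) dosed i.p., then challenged with pilocarpine; qualitative screen scored as protection or no protection, seizure severity graded on the Racine scale; N/F and deaths recorded, time taken post first Stage III seizure.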
# Rattus norvegicus [35] = experiment: Toxicity in Sprague-Dawley rat assessed as change in body weight at 200 mg/kg, ip measured after 24 hrs of clonus of one of the fore limbs seizure stage in protected rat; assay type: organism-based; parameters: dose 200 mg/kg, route intraperitoneal; settings: in vivo
# Outline: (§8)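 Male Sprague Dawley rats (150–180 g) dosed i.p. then challenged with pilocarpine; body weight change measured 24 h after first Stage III seizure, split by protected and non-protected rats, given ± S.E.M.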
# Rattus norvegicus [36] = experiment: Toxicity in Sprague-Dawley rat assessed as change in body weight at 200 mg/kg, ip measured after 24 hrs of clonus of one of the fore limbs seizure stage in non-protected rat; assay type: organism-based; parameters: dose 200 mg/kg, route intraperitoneal; settings: in vivo; outline: as §8
# [37] = Octanol-phosphate buffer partition coefficient, log P of the compound at 5 mg, after 24 hrs by UV spectroscopic analysis; assay type: physicochemical
# Outline: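 5 mg compound added to 10 mL octanol plus 10 mL phosphate buffer in stoppered tube, mechanically shaken 24 h at room temperature, then left in separating funnel 6 h to equilibrate.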
# Rattus norvegicus [38] = experiment: Acute toxicity in Sprague-Dawley rat assessed as motor impairment at 300 mg/kg, ip after 0.25 hrs; assay type: organism-based; parameters: dose 300 mg/kg, route intraperitoneal; settings: in vivo; outline: as §1
# Rattus norvegicus [39] = experiment: Acute toxicity in Sprague-Dawley rat assessed as motor impairment at 300 mg/kg, ip after 0.5 hrs; assay type: organism-based; parameters: dose 300 mg/kg, route intraperitoneal; settings: in vivo; outline: as §1
# Rattus norvegicus [40] = experiment: Acute toxicity in Sprague-Dawley rat assessed as motor impairment at 300 mg/kg, ip after 1 hr; assay type: organism-based; parameters: dose 300 mg/kg, route intraperitoneal; settings: in vivo; outline: as §1
structure (smiles),measurement,setting,value
O=C(N/N=C\c1ccc(Oc2ccc(F)cc2)cc1)c1ccncc1,Activity,Rattus norvegicus [1],Non-toxic
same,Activity,Rattus norvegicus [2],Non-toxic
same,Activity,Rattus norvegicus [3],Non-toxic
same,Activity,Rattus norvegicus [4],Non-toxic
same,Activity,Rattus norvegicus [5],Non-toxic
same,PI,Mus musculus [6],6.44
same,PI,Mus musculus [7],2.67
same,ED50,Mus musculus [8],53.3 mg/kg
same,TD50 at 8 h,[9],344 mg/kg
same,ED50,Mus musculus [10],> 250 mg/kg
same,ED50,Mus musculus [11],128 mg/kg
same,Activity,Mus musculus [12],inactive
same,Activity,Mus musculus [13],inactive
same,Activity,Mus musculus [14],50%
same,Activity,Mus musculus [15],Active
same,Activity,Mus musculus [16],75%
same,Activity,Mus musculus [17],inactive
same,Activity,Mus musculus [18],100 mg/kg
same,Activity,Mus musculus [19],300 mg/kg
same,Activity,Mus musculus [20],inactive
same,Activity,Mus musculus [21],inactive
same,Activity,Mus musculus [22],Non-toxic
same,Activity,Mus musculus [23],Non-toxic
same,Activity,Rattus norvegicus [24],inactive
same,Activity,Rattus norvegicus [25],inactive
same,Activity,Rattus norvegicus [26],inactive
same,Activity,Rattus norvegicus [27],inactive
same,Activity,Rattus norvegicus [28],Non-toxic
same,Activity,Rattus norvegicus [29],Non-toxic
same,Activity,Rattus norvegicus [30],Non-toxic
same,Activity,Rattus norvegicus [31],Non-toxic
same,Activity,Rattus norvegicus [32],Non-toxic
same,Activity,Rattus norvegicus [33],25%
same,Activity,Rattus norvegicus [34],inactive
same,Activity,Rattus norvegicus [35],Non-toxic
same,Activity,Rattus norvegicus [36],24.2 g
same,logP at 24 h,[37],3.5
same,Activity,Rattus norvegicus [38],Toxic
same,Activity,Rattus norvegicus [39],Toxic
same,Activity,Rattus norvegicus [40],Toxic
